Source: ChEMBL document CHEMBL3608285, “Citrifelins A and B, Citrinin Adducts with a Tetracyclic Framework from Cocultures of Marine-Derived Isolates of Penicillium citrinum and Beauveria felina” (2015)
Values after ≈ are worked out from the molar mass of the structure shown. Active and inactive are the calls of the source. No cut-off for these calls is given here. Numbered stars: 1 amine (or outer) side, 2 acyl side, 3 side chain; on linkers, the order of the positions; unused ones are H or OH. Square brackets hold non-standard residues; d marks the D form. Peptide text beside a SMILES is read from it. X1 = C[C@H]1CCN([*:1])[C@@H]1C(=O)[*:2]; dLac(3-vinyl) = C=CC[C@@H](O)C(=O)O; NMeF = CN[C@@H](Cc1ccccc1)C(=O)O; Hica(2S) = CC(C)C[C@H](O)C(=O)O; NMeV = CN[C@H](C(=O)O)C(C)C; NMeA = CN[C@@H](C)C(=O)O; βAla = NCCC(=O)O

Tests used:
[1] = tested on: Vibrio alginolyticus; experiment: Antimicrobial activity against Vibrio alginolyticus by well diffusion method; type: functional
Method in brief: (§1)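 Agar well diffusion assay against the bacterial test strain; chloromycetin run alongside as positive control. Method follows a cited earlier protocol.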

[2] = tested on: Edwardsiella tarda; experiment: Antimicrobial activity against Edwardsiella tarda by well diffusion method; type: functional, organism-based; method in brief: as §1
[3] = tested on: Vibrio anguillarum; experiment: Antimicrobial activity against Vibrio anguillarum by well diffusion method; type: functional, organism-based; method in brief: as §1
[4] = tested on: Vibrio parahaemolyticus; experiment: Antimicrobial activity against Vibrio parahaemolyticus by well diffusion method; type: functional, organism-based; method in brief: as §1
[5] = tested on: Aeromonas hydrophila; experiment: Antimicrobial activity against Aeromonas hydrophila by well diffusion method; type: functional, organism-based; method in brief: as §1
[6] = tested on: Vibrio harveyi; experiment: Antimicrobial activity against Vibrio harveyi by well diffusion method; type: functional, organism-based; method in brief: as §1
[7] = tested on: Staphylococcus aureus; experiment: Antimicrobial activity against Staphylococcus aureus by well diffusion method; type: functional
[8] = tested on: Escherichia coli; experiment: Antimicrobial activity against Escherichia coli by well diffusion method; type: functional

SMILES	MIC [1]	MIC [2]	MIC [3]	MIC [5]	MIC [6]	MIC [7] [µg/mL]	MIC [8] [µg/mL]	MIC [4]
C=CC[C@H]1OC(=O)CCNC(=O)[C@H](C)N(C)C(=O)[C@H](C(C)C)N(C)C(=O)[C@H]([C@@H](C)CC)NC(=O)[C@@H]2CCCN2C1=O (cyclo([dLac(3-vinyl)]PI[NMeV][NMeA][βAla]))	inactive	inactive	inactive	inactive	inactive			inactive
Cc1c(O)c(C(=O)O)c(O)c2c1[C@H](C)[C@@H](C)OC2=O	inactive	inactive	inactive	inactive	inactive			inactive
CC(C)C[C@@H]1OC(=O)CCNC(=O)[C@H](Cc2ccccc2)N(C)C(=O)[C@H](C(C)C)N(C)C(=O)[C@H](Cc2ccccc2)NC(=O)[C@@H]2CCCN2C1=O (cyclo(F[NMeV][NMeF][βAla][Hica(2S)]P))	inactive	inactive	inactive	inactive	inactive			inactive
C=CC[C@H]1OC(=O)CCNC(=O)[C@H](C)N(C)C(=O)[C@H](C(C)C)N(C)C(=O)[C@H]([C@@H](C)CC)NC(=O)[C@@H]2[C@@H](C)CCN2C1=O (cyclo(I[NMeV][NMeA][βAla][dLac(3-vinyl)][X1]))	inactive	inactive	inactive	inactive	inactive			inactive
CC(C)C[C@@H]1OC(=O)CCNC(=O)[C@H](Cc2ccccc2)N(C)C(=O)[C@H](C(C)C)N(C)C(=O)[C@H](Cc2ccccc2)NC(=O)[C@@H]2[C@@H](C)CCN2C1=O (cyclo(F[NMeV][NMeF][βAla][Hica(2S)][X1]))	inactive	inactive	inactive	inactive	inactive			inactive

More lines, main results first:

MIC [1]	MIC [2]	MIC [3]	MIC [5]	MIC [6]	MIC [7] [µg/mL]	MIC [8] [µg/mL]	SMILES	MIC [4]
16 µg/mL (≈ 49 µM)	inactive	inactive	inactive	inactive	8 (≈ 24.5 µM)	8 (≈ 24.5 µM)	Cc1c(O)cc2c3c1[C@H](C)[C@@H](C)O[C@@H]3C[C@H](c1ccc(O)cc1)O2	inactive
inactive	inactive	inactive	inactive	inactive			Cc1c2c(c3oc4cc(=O)c(C)c5c-4c(c3c1O)O[C@H](C)[C@H]5C)O[C@H](C)[C@H]2C	inactive
16 µg/mL (≈ 44.9 µM)	inactive	inactive	inactive	inactive	4 (≈ 11.2 µM)	2 (≈ 5.61 µM)	COc1cc([C@H]2C[C@H]3O[C@H](C)[C@@H](C)c4c(C)c(O)cc(c43)O2)ccc1O	inactive
8 µg/mL (≈ 36 µM)	inactive	inactive	inactive	inactive			Cc1c(O)cc(O)c2c1[C@H](C)[C@@H](C)OC2=O	inactive
